The source of these data is ChEMBL document CHEMBL4196207, “Medermycin-Type Naphthoquinones from the Marine-Derived Streptomyces sp. XMA39” (J Nat Prod, 2018).

Converted amounts (≈) assume the structure as drawn. Positions of bridges follow the written chain, without caps; N, C: chain ends. Non-standard residues stand in square brackets, D forms with d. Residues, ends and D or L forms follow the SMILES beside them. *: point of attachment. Octanoyl(6-Me) = CCC(C)CCCCC(=O)*; Dab = NCC[C@H](N)C(=O)O

One test has as its system PC-3. In words: Cytotoxicity against human PC3 cells after 72 hrs by SRB assay. Conditions: PC-3, 72 h. The format is functional, cell-based. In outline: (§1)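 SRB assay. Cells were seeded 24 h, then given a range of compound concentrations for 72 h at 37 °C. Fixed with cold 10% TCA for 2 h at 4 °C, washed, stained with 0.4% SRB, rinsed with 1% acetic acid, and dye dissolved in 10 mM Tris. OD read at 515 nm. IC50 by the Reed–Muench method.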
On the technique in general: Sulforhodamine B stains cellular protein and so reports cell mass.

The test system of a further test is Candida albicans. In words: Antimicrobial activity against Candida albicans after 12 hrs by microdilution method. Format: functional. In outline: (§2)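 Broth microdilution in 96-well plates. A 10 mg/mL DMSO stock was serially diluted in microbial cell suspension, 200 μL final. Plates were incubated at 37 °C for 12 h. MIC was read as the lowest concentration completely clear against a black background. Triplicate. E. coli strain ATCC 25922; C. albicans strain not specified.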
(Dilution methods test growth across graded concentrations, often in twofold steps.)

Another test relates to Escherichia coli. In words: Antimicrobial activity against Escherichia coli ATCC 25922 after 12 hrs by microdilution method. Format: functional. Conditions: ATCC 25922, 12 h. In outline:
as §2

Test [1] concerns the target Rho-associated protein kinase 2 (Homo sapiens, UniProt O75116). In words: Inhibition of ROCK2 (unknown origin) using SKT S2 as substrate measured after 30 mins by HTRF assay. Summed up: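 HTRF KinEASE format. Compound dilutions were added to a substrate/enzyme/ATP mixture and incubated 0.5 h at 37 °C. SA-XL665 and STK antibody–cryptate were then added, followed by 1 h at room temperature before HTRF read-out. Triplicate.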

For the next test, the system named is Staphylococcus aureus. In words: Antimicrobial activity against methicillin-resistant Staphylococcus aureus ATCC 43300 after 12 hrs by microdilution method. Format: functional. Conditions: ATCC 43300, 12 h. Summed up:
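Broth microdilution. Compound stock of 10 mg/mL in DMSO was serially diluted with microbial cell suspension to a series of concentrations in 96-well plates. Plates were incubated at 37 °C for 12 h. MIC is the lowest concentration that stays completely clear against a black background. Vancomycin served as positive control. Tests were run in triplicate.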

Another test concerns HCT-116. As to the kind of experiment: Cytotoxicity against human HCT116 cells after 72 hrs by SRB assay. Format: functional, cell-based. Conditions: HCT-116, 72 h. In outline: as §1

Chain of Rho-associated protein kinase 2 (O75116 whole entry): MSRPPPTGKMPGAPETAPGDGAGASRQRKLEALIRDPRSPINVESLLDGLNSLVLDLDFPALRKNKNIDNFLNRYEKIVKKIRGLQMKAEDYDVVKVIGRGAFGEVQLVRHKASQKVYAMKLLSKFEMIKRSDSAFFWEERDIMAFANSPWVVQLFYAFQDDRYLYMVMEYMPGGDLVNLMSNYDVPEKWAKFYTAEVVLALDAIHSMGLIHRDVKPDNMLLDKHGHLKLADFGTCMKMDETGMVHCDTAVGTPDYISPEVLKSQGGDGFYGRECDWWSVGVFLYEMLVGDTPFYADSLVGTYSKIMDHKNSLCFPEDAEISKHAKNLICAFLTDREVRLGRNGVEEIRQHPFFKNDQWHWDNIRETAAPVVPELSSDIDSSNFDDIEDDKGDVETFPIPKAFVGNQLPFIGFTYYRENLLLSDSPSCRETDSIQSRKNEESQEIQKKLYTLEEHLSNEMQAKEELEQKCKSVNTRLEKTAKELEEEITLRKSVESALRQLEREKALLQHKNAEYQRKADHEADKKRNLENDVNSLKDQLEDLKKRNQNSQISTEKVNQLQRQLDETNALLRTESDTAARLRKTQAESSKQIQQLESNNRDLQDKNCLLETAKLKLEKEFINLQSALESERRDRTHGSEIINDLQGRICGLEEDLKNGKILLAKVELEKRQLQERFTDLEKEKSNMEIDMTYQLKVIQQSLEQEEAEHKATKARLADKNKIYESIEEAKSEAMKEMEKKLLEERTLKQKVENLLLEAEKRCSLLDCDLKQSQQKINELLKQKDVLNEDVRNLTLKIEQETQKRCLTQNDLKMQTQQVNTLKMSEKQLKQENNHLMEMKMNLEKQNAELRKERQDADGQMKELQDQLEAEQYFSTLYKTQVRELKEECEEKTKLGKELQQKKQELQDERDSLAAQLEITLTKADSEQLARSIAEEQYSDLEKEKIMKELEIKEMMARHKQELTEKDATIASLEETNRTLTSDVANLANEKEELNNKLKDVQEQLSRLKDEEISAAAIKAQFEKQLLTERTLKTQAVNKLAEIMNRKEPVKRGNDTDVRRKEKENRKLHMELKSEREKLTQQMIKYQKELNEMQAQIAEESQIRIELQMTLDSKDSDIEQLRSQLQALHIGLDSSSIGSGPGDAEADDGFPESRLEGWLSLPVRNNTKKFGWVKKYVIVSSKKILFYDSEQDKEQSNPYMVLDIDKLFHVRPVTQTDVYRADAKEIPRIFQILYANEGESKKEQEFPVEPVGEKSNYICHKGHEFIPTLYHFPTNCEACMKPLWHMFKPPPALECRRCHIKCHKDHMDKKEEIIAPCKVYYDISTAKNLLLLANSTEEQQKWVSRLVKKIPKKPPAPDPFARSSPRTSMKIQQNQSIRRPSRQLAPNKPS

Take `COC(=O)C[C@H]1OC(C)=C2C(=O)c3c(ccc([C@H]4C[C@@H](N(C)C)[C@H](O)[C@@H](C)O4)c3O)C(=O)C2=C1O`: the IC50 with PC-3 turned out to be 19 µM; in test [1] it was 9 µM; in the test on HCT-116, 2.9 µM. The MIC in the test on Candida albicans came out at 6 µg/mL (≈ 12.3 µM); in the test on Escherichia coli it was 4 µg/mL (≈ 8.21 µM); with Staphylococcus aureus, 3 µg/mL (≈ 6.15 µM).
For the compound `COC(=O)C[C@H]1O[C@H](C)c2c(oc(=O)c3ccc([C@H]4C[C@@H](N(C)C)[C@H](O)[C@@H](C)O4)c(O)c3c2=O)[C@H]1O`, the half-maximal inhibitory concentration (IC50) in the test on PC-3 is above 40 µM; in test [1], above 20 µM; in the test on HCT-116 it was above 40 µM. For the same compound, the results for the minimal inhibitory concentration (MIC) against Candida albicans, against Escherichia coli and with Staphylococcus aureus were 10 µg/mL (≈ 19.8 µM), 10 µg/mL (≈ 19.8 µM) and 15 µg/mL (≈ 29.7 µM), respectively.
Take `C[C@H]1O[C@@H]2CC(=O)O[C@@H]2C2=C1C(=O)c1c(ccc([C@H]3C[C@@H](N(C)C)[C@H](O)[C@@H](C)O3)c1O)C2=O` [LACTOQUINOMYCIN]: the 50% inhibitory concentration (IC50) with PC-3 worked out at 0.015 µM; in test [1], 0.011 µM; in the test on HCT-116 it was 0.043 µM. Besides, the values for the MIC in the test on Candida albicans, against Escherichia coli and with Staphylococcus aureus were 5 µg/mL (≈ 10.9 µM), 2 µg/mL (≈ 4.37 µM) and 0.25 µg/mL (≈ 0.546 µM), respectively.
With `C[C@@H]1[C@H](O)[C@@H](C)/C=C/C=C/C=C/C=C/C=C/C=C/C=C/[C@H](O[C@@H]2O[C@H](C)[C@@H](O)[C@H](N)[C@@H]2O)C[C@@H]2O[C@](O)(C[C@@H](O)C[C@@H](O)[C@H](O)CC[C@@H](O)C[C@@H](O)CC(=O)O[C@H]1C)C[C@H](O)[C@H]2C(=O)O` [AMPHOTERICIN B], 2 µg/mL (≈ 2.16 µM) was the least that counted as inhibitory in the test with Candida albicans (MIC).
Regarding `CCC(C)CCCCC(=O)N[C@@H](CCN)C(=O)N[C@H](C(=O)N[C@@H](CCN)C(=O)N[C@H]1CCNC(=O)[C@H]([C@@H](C)O)NC(=O)[C@H](CCN)NC(=O)[C@H](CCN)NC(=O)[C@H](CC(C)C)NC(=O)[C@@H](Cc2ccccc2)NC(=O)[C@H](CCN)NC1=O)[C@@H](C)O` (some centres not stated) ({Octanoyl(6-Me)}-[Dab]T[Dab][Dab][Dab][dF]L[Dab][Dab]T; lactam 4-C), the MIC against Escherichia coli was determined as 2 µg/mL (≈ 1.66 µM).
Regarding `C[C@H]1O[C@@H]2CC(=O)O[C@@H]2c2oc(=O)c3ccc([C@H]4C[C@@H](N(C)C)[C@H](O)[C@@H](C)O4)c(O)c3c(=O)c21`, the figures for the 50% inhibitory concentration (IC50) (in the test on PC-3; in test [1]; in the test on HCT-116) were above 40 µM, above 20 µM and above 40 µM, respectively. Besides, the MIC against Candida albicans came out at 7 µg/mL (≈ 14.8 µM); against Escherichia coli, 8 µg/mL (≈ 16.9 µM); in the test with Staphylococcus aureus, 12 µg/mL (≈ 25.3 µM).
As to `COC(=O)C[C@@H]1C[C@@]2(O)C(=O)c3ccc([C@H]4C[C@@H](N(C)C)[C@H](O)[C@@H](C)O4)c(O)c3C(=O)[C@]2(O)[C@@H](C)O1`, the IC50 with PC-3 was 16 µM; in test [1] it was above 20 µM; in the test with HCT-116 it was 4.4 µM. For the same compound, the MIC against Candida albicans was 9 µg/mL (≈ 17.7 µM); with Escherichia coli it was 5 µg/mL (≈ 9.85 µM); against Staphylococcus aureus it was 6 µg/mL (≈ 11.8 µM).

Broadly, the IC50 is the midpoint of a concentration-inhibition curve. A lower IC50 goes with inhibition by little substance. A word on the MIC: it is the lowest concentration that inhibits growth of the organism.
